Compound activity (PubChem)
F508del corr: correctors of CFTR F508del function in bronchial epithelial cells; 0.36% of 350,000 active; CFBE cells, YFP halide quenching; stimulated with forskolin plus potentiator P3; % fluorescence drop versus neutral controls; activity (quench increase), % at 7.58 µM;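 active means mean added fluorescence quench of at least 8% versus neutral control, with both replicates also reaching 8%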;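 further: cells transiently co-express mutant CFTR-F508del with the halide-sensitive YFP; corrector assay measuring rescue of mutant channel to the surface after 24 h compound exposure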
Cneo AK release: causes C. neoformans cell lysis; adenylate kinase release luminescence, 4 h; normalised: neutral wells 0, clomiphene wells 100; lysis activity, % at 15 µM; 0.2% of 360,000 active; AID 651654;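 active means mean lysis activity across replicates of at least 80%, whatever share of replicates individually reach that level; inactive means mean lysis activity below 80%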
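read-out = cell lysis signal | test system = log-phase Cryptococcus neoformans yeast cells | input = cells at 5 × 10^6 per mL | medium = fresh YPD growth medium | signal = luminescent adenylate kinase detection reagent | timing = 4 h at 37 °C static, read 1 h later | dosing = single dose | controls = Clomiphene as positive lysis control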
CaV13 FRET inh: Disruptors of the CACNA1D IQ motif to Ca2+-dependent inactivation inhibitor domain association, primary screening, Förster resonance energy transfer in intact living …. HEK cells, CFP/YFP FRET ICDI-IQ, plate reader, 10 min; percent FRET-ratio fall versus neutral wells. inhibition, % at 12.3 µM. 0.098% of 340,000 active;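 active means mean replicate inhibition of at least 30% and at least 1% of replicates passing that level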;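 further: 0% = median of the neutral control wells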
Ecoli rRNA inh: inhibitors of bacterial rRNA selective over humanized ribosomes; E. coli WT GFP vs humanized-ribosome RFP mutants, fluorescence, 24 h; hits give low values; DMSO median 0, no signal -100; GFP signal change (wild-type ribosome), % (concentration not given with the values); 1.6% of 350,000 active;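 active means significant combined selectivity score with lowered wild-type GFP, culture density cut under 30%, mutant RFP and density less affected; inactive means any of these conditions unmet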
Starred values were filed as active, the others as inactive; x = not tested or not shown; + = active, no number. This is a sample that favours compounds with a hit; in the whole collection about 1.7% have one here.

SMILES	F508del corr	Cneo AK release	CaV13 FRET inh	Ecoli rRNA inh
Cc1noc(C)c1NC(=O)Nc1ccc2c(c1)C(=O)N([C@@H](C)CO)C[C@@H](C)[C@@H](CN(C)C(=O)C1CCCCC1)OCCCC[C@H](C)O2	1	-1	x	-2
O=C(Nc1cccc(S(=O)(=O)N2CCCCC2)c1)C1CC(=O)N(Cc2ccccc2)C1 (stereo not drawn)	1	0	-3	-24*
C[C@@H]1CN([C@@H](C)CO)C(=O)c2cccc(NS(=O)(=O)c3ccc(F)cc3)c2O[C@@H]1CN(C)CC1CC1	-1	-10	x	4
CCOC(=O)C1=CN(Cc2ccco2)S(=O)(=O)NC1c1ccc(C(F)(F)F)cc1 (stereo not drawn)	8.1*	1	-5	-7
NC(=S)NN=Cc1nccc2c(N)cccc12	13*	-5	-6	-5
Cn1ccnc1SCC(=O)c1ccc(Cl)cc1	0	2	-6	-32*
Cc1ccc(S(=O)(=O)Nc2ccc3c(c2)C(=O)N([C@H](C)CO)C[C@@H](C)[C@H](CN(C)Cc2ccc(C(F)(F)F)cc2)OCCCC[C@@H](C)O3)cc1	3	118*	x	0
COc1ccc(C(NC(=O)C2CCN(CCOc3ccc(Cl)cc3Cl)CC2)c2cccs2)cc1 (stereo not drawn)	-1	0	-6	-51
C[C@H]1CN(C)C(=O)c2cccc(N(C)C)c2O[C@@H]1CN(C)S(C)(=O)=O	x	x	x	0
CCc1nc2ccccc2n1CCc1ccccc1	-1	x	7	-24*
C[C@@H]1CN([C@H](C)CO)C(=O)c2c(c3ccccc3n2C)-c2ccccc2CO[C@H]1CN(C)S(=O)(=O)c1ccc(Cl)cc1	-1	107*	x	0
O=C([C@H]1[C@H](CO)[C@H]2Cn3c(cccc3=O)[C@H]2N1CC1CC1)N1CCc2ccccc2C1	2	-2	x	-3
COc1ccc(-c2nc(CN3CCCCC3c3nccn3C)c(C)o2)c(C)c1C (stereo not drawn)	2	0	-5	-33*
CS(=O)(=O)Nc1ccc2c(c1)[C@H]1C[C@H](CC(=O)N3CCCCC3)O[C@H](CO)[C@H]1O2	3	0	x	3
O=C(OCc1cccc(F)c1)c1ccc2c(=O)n3c(nc2c1)CCC3	-2	x	-5	-24*
COc1ccc(CC(=O)Nc2nc(-c3ccc(F)c(F)c3)cs2)cc1	0	0	-7	-34
C[C@H](CO)N1C[C@H](C)[C@@H](CN(C)C(=O)NC2CCCCC2)OCCCC[C@H](C)Oc2ccc(NC(=O)Nc3cccc4ccccc34)cc2C1=O	1	-2	x	-1
COc1ccc(NC(=O)N(C)C[C@H]2OCc3ccccc3-c3c(n(C)c4ccccc34)C(=O)N([C@H](C)CO)C[C@@H]2C)cc1	-1	111*	x	-6
Cc1onc(-c2ccccc2)c1C(=O)NC(C)c1ccccc1 (stereo not drawn)	-2	x	-2	5
CN1CCN(c2nc(-c3cccnc3)nc3scc(-c4ccccc4)c23)CC1	1	0	10	-22*
COc1ccc(NC(=O)N(C)C[C@H]2OCCCC[C@H](C)Oc3ccc(NC(=O)Nc4c(C)noc4C)cc3C(=O)N([C@H](C)CO)C[C@@H]2C)cc1	1	0	x	0
CCCN1CCN(C(=O)c2ccc(CS(=O)c3ccc(Br)cc3)o2)CC1 (stereo not drawn)	0	1	35*	6
CCn1c(C)nc2cc(C(=O)NNC(=S)Nc3ccccc3OC)ccc21	-2	x	-2	-20*
COc1cccc(S(=O)(=O)N2C[C@@H](O)COC[C@H]3O[C@H](CC(=O)Nc4ccccc4)CC[C@@H]32)c1	-2	112*	x	-4
O=C(COc1nsnc1N1CCOCC1)N/N=C/c1ccccc1O	3	x	-6	-22*
SMILES	F508del corr	Cneo AK release	CaV13 FRET inh	Ecoli rRNA inh
O=C(O)c1ccc(N/N=C/C2=C(N3CCOCC3)C(=C\c3ccccc3)/CC2)cc1	-1	-1	-2	-36*
CC(=O)c1ccc(OC(=O)CCNC(=O)c2ccccc2)cc1	1	0	-5	3
Cc1ccc(S(=O)(=O)N[C@H]2CC[C@H](CCn3cc(-c4ccccc4F)nn3)O[C@@H]2CO)cc1	-8	0	x	-1
COc1cc2c(cc1OC)C(C)N(C(=O)Nc1cc(C)cc(C)c1)CC2 (stereo not drawn)	13*	1	-6	6
C[C@@H]1CN([C@@H](C)CO)C(=O)Cc2cc(N(C)C)ccc2O[C@H]1CN(C)S(C)(=O)=O	0	x	x	-1
C[C@H]1CN([C@@H](C)CO)C(=O)c2cc(NC(=O)CCC(F)(F)F)ccc2O[C@@H]1CN(C)C	0	-1	x	0
CN1c2ccccc2-c2nc3ccccc3n2C1c1ccncc1 (stereo not drawn)	x	0	-4	-23*
COc1ccc2cc(CN(CC3CCCO3)S(=O)(=O)c3ccccc3Cl)c(=O)[nH]c2c1 (stereo not drawn)	x	-1	x	-36*
CCc1cc2c(NC(Cc3c[nH]c4ccccc34)C(=O)O)nc(C)nc2s1 (stereo not drawn)	x	x	-15	-28*
